Laboratory results published in ChEMBL document CHEMBL1123135, “Substituent effects on the bioactivation of 2-(N-hydroxyacetamido)fluorenes by N-arylhydroxamic acid N,O-acyltransferase” (J Med Chem, 1985).

Key:
[1] = Observed log rate of methylthio adduct formation; assay type: ADME
How it was run: (§1)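 Hamster liver 105000g cytosol AHAT was taken as the 35–50% ammonium sulfate fraction (2–3-fold purified). Incubation (1.0 mL, pH 6.8 sodium phosphate) held 0.8 μmol NAD⁺, 10 μmol N-acetyl-L-[¹⁴C-CH₃]methionine, 1 mg enzyme and 1 μmol hydroxamic acid, for 10 min at 37 °C in air. Ether wash and 90 °C/45 min heating were followed by benzene–alkane extraction and scintillation counting. Heat-denatured enzyme blanks were subtracted; N = 3.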

Hamster = experiment: Rate of methylthio adduct formation catalyzed by partially purified hamster hepatic enzyme per mg protein per 10 min; assay type: ADME; details: cricetinae, in vitro; how it was run: as §1

| Structure (SMILES) | Log rate [1] | Rate (Hamster) [nmol/mg/10 min] |
| --- | --- | --- |
| COc1ccc2c(c1)Cc1cc(N(O)C(C)=O)ccc1-2 | 0.09 | 1.2 |
| CC(=O)N(O)c1ccc2c(c1)Cc1cc(C#N)ccc1-2 | 1.4 | 24.9 |
| CCCCOc1ccc2c(c1)Cc1cc(N(O)C(C)=O)ccc1-2 | – | 0 |
| CC(=O)c1ccc2c(c1)Cc1cc(N(O)C(C)=O)ccc1-2 | 1.79 | 61 |
| CC(=O)N(O)c1ccc2c(c1)Cc1ccccc1-2 | 0.87 | 7.5 |

Further lines, results first:

| Log rate [1] | Rate (Hamster) [nmol/mg/10 min] | Structure (SMILES) |
| --- | --- | --- |
| 1.18 | 15.2 | CC(=O)N(O)c1ccc2c(c1)Cc1cc(F)ccc1-2 |
| 1.02 | 10.5 | CC(=O)N(O)c1ccc2c(c1)Cc1cc(Br)ccc1-2 |
| 0.37 | 2.4 | CC(=O)N(O)c1ccc2c(c1)Cc1cc(I)ccc1-2 |
